The species entered for assay [1] is Oryctolagus cuniculus. Kind of assay: Inhibition of chymotrypsin-like activity of rabbit reticulocyte 20S proteasome at 100 uM.
The species entered for assay [2] is Oryctolagus cuniculus. Put plainly: Inhibition of post acid activity of rabbit reticulocyte 20S proteasome at 100 uM.
The species named for assay [3] is Oryctolagus cuniculus. Kind of assay: Activation of trypsin-like activity of rabbit reticulocyte 20S proteasome relative to control. A digest of the protocol:
(§1)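 Trypsin-like site: proteasome exposed to 0.1-100 µM compound, fluorogenic substrate hydrolysis read 1 h at 37 °C in pH 7.5 20 mM Tris, 1 mM DTT, 10% glycerol without SDS; 3% DMSO final. Initial rates relative to untreated control: >100% expressed as activation factor, <100% as inhibition; Ki via Vi/V0 = 1/(1+[I]/Ki(app)) or IC50 = Ki(1+[S]/Km).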

Assay [4] can be described thus: Inhibition of chymotrypsin-like activity of rabbit reticulocyte 20S proteasome. Also on record: species or system Oryctolagus cuniculus.
Assay [5] is described as follows: Inhibition of post acid activity of rabbit reticulocyte 20S proteasome. The arrangement: species or system Oryctolagus cuniculus.
Assay [6] can be described thus: Inhibition of trypsin-like activity of rabbit reticulocyte 20S proteasome. Also on record: species or system Oryctolagus cuniculus. In outline: as §1
Assay [7] is filed under the species Oryctolagus cuniculus. Put plainly: Inhibition of trypsin-like activity of rabbit reticulocyte 20S proteasome at 100 uM. A digest of the protocol: as §1

pKi: −log10 of the molar value. Residues, ends and D or L forms follow the SMILES beside them. *: point of attachment. Cbz = O=C(OCc1ccccc1)*; Boc = CC(C)(C)OC(=O)*; NHBn = c1ccc(CN*)cc1; NHPh = c1ccc(N*)cc1; Bn = c1ccc(C*)cc1

Consider `C[C@H](NC(=O)[C@H](Cc1ccc(O)cc1)NC(=O)OC(C)(C)C)C(=O)N[C@@H](Cc1c[nH]c2ccccc12)C(=O)O` (Boc-Tyr-Ala-Trp-OH), for which the inhibition in the assay filed under Oryctolagus cuniculus [1] and in the assay filed under Oryctolagus cuniculus [2] was less than 20% throughout. This molecule showed a Fold change in the assay listed under Oryctolagus cuniculus [3] of 6.8. In addition, the pKi in assay [4] and in assay [5] was less than 4.00 each time.
As to `CCOC(=O)[C@@H](Cc1c[nH]c2c(-c3ccc(C[C@H](NC(=O)OC(C)(C)C)C(=O)N[C@H](CC(C)C)C(=O)OC)cc3OCc3ccccc3)cccc12)NC(=O)OCc1ccccc1`, the inhibition (commonly the change of the read-out against control, counted positive when it falls) is less than 20% in the assay filed under Oryctolagus cuniculus [1] and 20% in the assay listed under Oryctolagus cuniculus [2]. Moreover, in the assay filed under Oryctolagus cuniculus [3], the Fold change came to 1.4. In addition, the negative logarithm of the Ki (pKi) in assay [4] and in assay [5] was less than 4.00 each time.
Molecule `C[C@H](NC(=O)[C@H](Cc1ccc(OCc2ccccc2)cc1)NC(=O)OC(C)(C)C)C(=O)N[C@@H](Cc1c[nH]c2ccccc12)C(=O)NCc1ccccc1` (Boc-Tyr(Bn)-Ala-Trp-NHBn) came in with an inhibition in the assay listed under Oryctolagus cuniculus [1] of less than 20%. The molecule further yielded a Fold change in the assay filed under Oryctolagus cuniculus [3] of 1.7. The pKi – broadly, the negative decadic logarithm of the Ki, by convention in mol/L – in assay [4] is less than 4.00; in assay [5], 4.26.
As for `COC(=O)[C@H](Cc1c[nH]c2ccccc12)NC(=O)[C@H](C)NC(=O)[C@H](Cc1ccc(O)cc1)NC(=O)OC(C)(C)C` (Boc-Tyr-Ala-Trp-OMe), the Fold change in the assay filed under Oryctolagus cuniculus [3] came to 6. The pKi is 5.04 in assay [4] and 5.06 in assay [5].
In the case of `CC(C)C[C@H](NC(=O)[C@@H](N)Cc1ccc(OCc2ccccc2)cc1)C(=O)N[C@@H](Cc1c[nH]c2ccccc12)C(=O)NCCCCN`, the results for the negative-log Ki (pKi) in assay [6], in assay [4] and in assay [5] were 6.48, 5.43 and 4.65, respectively.
Take `COC(=O)[C@H](Cc1c[nH]c2ccccc12)NC(=O)[C@H](C)NC(=O)[C@H](Cc1ccc(OCc2ccccc2)cc1)NC(=O)OC(C)(C)C` (Boc-Tyr(Bn)-Ala-Trp-OMe): the Fold change in the assay listed under Oryctolagus cuniculus [3] came out at 9.8. Besides, the pKi is 4.35 in assay [4] and less than 4.00 in assay [5].
Take `COC(=O)[C@H](Cc1c[nH]c2c(Br)cccc12)NC(=O)[C@H](CC(N)=O)NC(=O)[C@H](Cc1ccc(OCc2ccccc2)c(I)c1)NC(=O)OC(C)(C)C`: the pKi in assay [6] is less than 4.00; in assay [4] it was 4.85; in assay [5] it was 4.26. For the same molecule, the inhibition in the assay filed under Oryctolagus cuniculus [7] is less than 20%.
In turn, `CC(C)(C)OC(=O)N[C@@H](Cc1ccc(OCc2ccccc2)cc1)C(=O)NCC(=O)N[C@@H](Cc1c[nH]c2ccccc12)C(=O)NCc1ccccc1` (Boc-Tyr(Bn)-Gly-Trp-NHBn) registered an inhibition in the assay listed under Oryctolagus cuniculus [1] of less than 20%. The Fold change in the assay listed under Oryctolagus cuniculus [3] came out at 1.7. Moreover, the figures for the pKi in assay [4] and in assay [5] were less than 4.00 and 4.50, respectively.
In the case of `COC(=O)[C@H](Cc1c[nH]c2c(Br)cccc12)NC(=O)[C@H](C)NC(=O)[C@H](Cc1ccc(OC)c(I)c1)NC(=O)OC(C)(C)C`, the figures for the negative-log Ki (pKi) in assay [6], in assay [4] and in assay [5] were less than 4.00, 4.23 and 4.13, respectively. In the assay listed under Oryctolagus cuniculus [7], this molecule displayed an inhibition of less than 20%.
As for `NCCCC[C@H](NC(=O)[C@@H](N)Cc1ccc(OCc2ccccc2)cc1)C(=O)N[C@@H](Cc1c[nH]c2ccccc12)C(=O)Nc1ccc(O)cc1`, the pKi in assay [6] is 6.01; in assay [4], 6.07; in assay [5], less than 4.00. This molecule yielded an inhibition in the assay filed under Oryctolagus cuniculus [2] of less than 20%.
Turning to `CC(C)(C)OC(=O)N[C@@H](Cc1ccc(OCc2ccccc2)cc1)C(=O)NCC(=O)N[C@@H](Cc1c[nH]c2ccccc12)C(=O)O` (Boc-Tyr(Bn)-Gly-Trp-OH), the inhibition in the assay filed under Oryctolagus cuniculus [1] and in the assay listed under Oryctolagus cuniculus [2] was less than 20% in each case. The molecule also came in with a Fold change in the assay listed under Oryctolagus cuniculus [3] of 1.8. Also, the pKi in assay [4] and in assay [5] was less than 4.00 in each case.
`COC(=O)[C@@H]1Cc2c[nH]c3c(cccc23)-c2ccc(cc2OC)C[C@H](NC(=O)OC(C)(C)C)C(=O)N[C@@H](CC(C)C)C(=O)N1` yielded an inhibition in the assay filed under Oryctolagus cuniculus [1] of less than 20%. This molecule yielded a Fold change in the assay listed under Oryctolagus cuniculus [3] of 1.8. Also, the pKi in assay [4] and in assay [5] was less than 4.00 throughout.
Turning to `CC(C)(C)OC(=O)NCCCC[C@H](NC(=O)[C@H](Cc1ccc(OCc2ccccc2)cc1)NC(=O)OC(C)(C)C)C(=O)N[C@@H](Cc1c[nH]c2ccccc12)C(=O)Nc1ccc(O)cc1`, the negative-log Ki (pKi) is less than 4.00 in assay [6], 4.18 in assay [4] and less than 4.00 in assay [5]. In addition, the inhibition in the assay filed under Oryctolagus cuniculus [2] is less than 20%.
As for `CNC(=O)[C@@H](Cc1c[nH]c2c(-c3ccc(C[C@H](NC(=O)OC(C)(C)C)C(=O)N[C@H](CC(C)C)C(=O)OC)cc3OCc3ccccc3)cccc12)NC(=O)OCc1ccccc1`, the pKi in assay [6] is 4.16; in assay [4], less than 4.00; in assay [5], less than 4.00. Besides, the inhibition in the assay listed under Oryctolagus cuniculus [1] and in the assay filed under Oryctolagus cuniculus [2] was less than 20% each time.
As to `CC(C)(C)OC(=O)N[C@@H](Cc1ccc(OCc2ccccc2)cc1)C(=O)N[C@@H](CCCN(C(=N)NC(=O)OCc1ccccc1)C(=O)OCc1ccccc1)C(=O)N[C@@H](Cc1c[nH]c2ccccc12)C(=O)NCc1ccccc1`, the inhibition in the assay filed under Oryctolagus cuniculus [1] and in the assay listed under Oryctolagus cuniculus [2] was less than 20% each time. In the assay filed under Oryctolagus cuniculus [3], the Fold change stood at 1.9. Also, the pKi in assay [4] and in assay [5] was less than 4.00 each time.
In the case of `C[C@H](NC(=O)[C@H](Cc1ccc(OCc2ccccc2)cc1)NC(=O)OC(C)(C)C)C(=O)N[C@@H](Cc1c[nH]c2ccccc12)C(=O)O` (Boc-Tyr(Bn)-Ala-Trp-OH), the inhibition in the assay listed under Oryctolagus cuniculus [1] and in the assay listed under Oryctolagus cuniculus [2] was less than 20% each time. Also, the Fold change in the assay filed under Oryctolagus cuniculus [3] stood at 1.5. The pKi in assay [4] and in assay [5] was less than 4.00 each time.
`NCCCC[C@H](NC(=O)[C@@H](N)Cc1ccc(OCc2ccccc2)cc1)C(=O)N[C@@H](Cc1c[nH]c2ccccc12)C(=O)NCc1ccccc1` (H-Tyr(Bn)-Lys-Trp-NHBn): the negative logarithm of the Ki (pKi) was 6.49 in assay [6], 5.97 in assay [4] and less than 4.00 in assay [5]. The same molecule showed an inhibition in the assay listed under Oryctolagus cuniculus [2] of less than 20%.
Turning to `COC(=O)[C@H](Cc1c[nH]c2c(Br)cccc12)NC(=O)[C@H](CC(C)C)NC(=O)[C@H](Cc1ccc(OCc2ccccc2)c(I)c1)NC(=O)OC(C)(C)C`, the inhibition in the assay filed under Oryctolagus cuniculus [1] and in the assay listed under Oryctolagus cuniculus [2] was less than 20% each time. In the assay listed under Oryctolagus cuniculus [3], the Fold change came out at 2. Moreover, the pKi in assay [4] and in assay [5] was less than 4.00 throughout.
On to `NCCCC[C@H](NC(=O)[C@@H](N)Cc1ccc(OCc2ccccc2)cc1)C(=O)N[C@@H](Cc1c[nH]c2ccccc12)C(=O)Nc1ccccc1` (H-Tyr(Bn)-Lys-Trp-NHPh), for which the pKi in assay [6] was 5.95; in assay [4] it was 5.65; in assay [5] it was less than 4.00. In the assay listed under Oryctolagus cuniculus [2], this molecule showed an inhibition of less than 20%.
In the assay listed under Oryctolagus cuniculus [3], `CC(C)C[C@H](NC(=O)[C@H](Cc1ccc(OCc2ccccc2)cc1)NC(=O)OC(C)(C)C)C(=O)N[C@@H](Cc1c[nH]c2ccccc12)C(=O)NCCCCNC(=O)OC(C)(C)C` yielded a Fold change of 2.3. For the same molecule, the pKi in assay [4] was 4.09; in assay [5] it was 4.50.
As to `CC(C)C[C@@H](C=O)NC(=O)[C@H](CC(C)C)NC(=O)[C@H](CC(C)C)NC(=O)OCc1ccccc1` [MG-132] (Cbz-Leu-Leu-Leu-aldehyde), the pKi is 5.35 in assay [6], 7.12 in assay [4] and 6.17 in assay [5].
Turning to `CNC(=O)[C@H](Cc1c[nH]c2c(Br)cccc12)NC(=O)[C@H](C)NC(=O)[C@H](Cc1ccc(OCc2ccccc2)c(I)c1)NC(=O)OC(C)(C)C`, the figures for the pKi in assay [6], in assay [4] and in assay [5] were less than 4.00, 4.23 and 4.52, respectively. This molecule also showed an inhibition in the assay filed under Oryctolagus cuniculus [7] of less than 20%.
In the case of `C[C@H](NC(=O)[C@@H](N)Cc1ccc(OCc2ccccc2)cc1)C(=O)N[C@@H](Cc1c[nH]c2ccccc12)C(=O)NCc1ccccc1` (H-Tyr(Bn)-Ala-Trp-NHBn), the negative logarithm of the Ki (pKi) is less than 4.00 in assay [6], 6.32 in assay [4] and less than 4.00 in assay [5].
As to `CC(C)C[C@H](NC(=O)[C@H](Cc1ccc(OCc2ccccc2)cc1)NC(=O)OC(C)(C)C)C(=O)N[C@@H](Cc1c[nH]c2ccccc12)C(=O)Nc1ccccc1` (Boc-Tyr(Bn)-Leu-Trp-NHPh), the inhibition in the assay listed under Oryctolagus cuniculus [1] and in the assay filed under Oryctolagus cuniculus [2] was less than 20% throughout. In the assay listed under Oryctolagus cuniculus [3], this molecule returned a Fold change of 1.9. Besides, the pKi in assay [4] and in assay [5] was less than 4.00 throughout.
As for `CC(C)(C)OC(=O)N[C@@H](Cc1ccc(O)cc1)C(=O)N[C@@H](CCCNC(=N)N)C(=O)N[C@@H](Cc1c[nH]c2ccccc12)C(=O)NCc1ccccc1` (Boc-Tyr-Arg-Trp-NHBn), the pKi in assay [6] is 5.41; in assay [4], 5.92; in assay [5] it was 6.22.
For the molecule `CC(C)(C)OC(=O)NCCCC[C@H](NC(=O)[C@H](Cc1ccc(OCc2ccccc2)cc1)NC(=O)OC(C)(C)C)C(=O)N[C@@H](Cc1c[nH]c2ccccc12)C(=O)Nc1ccccc1` (Boc-Tyr(Bn)-Lys(Boc)-Trp-NHPh), the inhibition in the assay filed under Oryctolagus cuniculus [1] and in the assay listed under Oryctolagus cuniculus [2] was less than 20% in each case. In the assay filed under Oryctolagus cuniculus [3], this molecule returned a Fold change of 1.6. For the same molecule, the pKi in assay [4] and in assay [5] was less than 4.00 throughout.
For `CC(C)C[C@H](NC(=O)[C@H](Cc1ccc(OCc2ccccc2)cc1)NC(=O)OC(C)(C)C)C(=O)N[C@@H](Cc1c[nH]c2ccccc12)C(=O)Nc1ccc(O)cc1`, in the assay filed under Oryctolagus cuniculus [1], the inhibition is less than 20%. In addition, the Fold change in the assay listed under Oryctolagus cuniculus [3] was determined as 1.6. Further, the figures for the pKi in assay [4] and in assay [5] were less than 4.00 and 4.02, respectively.
Take `CNC(=O)[C@@H](Cc1c[nH]c2c(-c3ccc(C[C@H](NC(=O)OC(C)(C)C)C(=O)N[C@H](C)C(=O)OC)cc3OCc3ccccc3)cccc12)NC(=O)OCc1ccccc1`: the negative logarithm of the Ki (pKi) in assay [6] is 4.67; in assay [4], less than 4.00; in assay [5], less than 4.00. This molecule also returned an inhibition in the assay listed under Oryctolagus cuniculus [1] of 20%.
Regarding `COC(=O)[C@@H]1Cc2c[nH]c3c(cccc23)-c2ccc(cc2OCc2ccccc2)C[C@H](NC(=O)OC(C)(C)C)C(=O)N[C@@H](CC(C)C)C(=O)N1`, the inhibition in the assay listed under Oryctolagus cuniculus [1] and in the assay filed under Oryctolagus cuniculus [2] was less than 20% each time. Moreover, in the assay filed under Oryctolagus cuniculus [3], the Fold change is 1.4. Also, the pKi in assay [4] and in assay [5] was less than 4.00 each time.

Source of the values: ChEMBL document CHEMBL1143703, “Linear TMC-95-based proteasome inhibitors” (J Med Chem, 2007).
